Compound activity: PubChem, Broad Institute
A selection: hits, their analogues and other compounds. The true share with any hit is near 2.3%.
ERp5 inh = blocks human ERp5 reductase activity on insulin. Q15084. inhibition, % at 9.99 µM. ERp5 insulin aggregation, absorbance 650 nm, 90 min. AID 651711. 350,000 tested, 0.05% active;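 active means mean replicate inhibition above about 25%, with every replicate also reaching it, limit read from the data, passing the limit was not always enough; inconclusive means only one of those two criteria met; inactive means neither criterion met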
Target sequence (Q15084 whole entry, looked up): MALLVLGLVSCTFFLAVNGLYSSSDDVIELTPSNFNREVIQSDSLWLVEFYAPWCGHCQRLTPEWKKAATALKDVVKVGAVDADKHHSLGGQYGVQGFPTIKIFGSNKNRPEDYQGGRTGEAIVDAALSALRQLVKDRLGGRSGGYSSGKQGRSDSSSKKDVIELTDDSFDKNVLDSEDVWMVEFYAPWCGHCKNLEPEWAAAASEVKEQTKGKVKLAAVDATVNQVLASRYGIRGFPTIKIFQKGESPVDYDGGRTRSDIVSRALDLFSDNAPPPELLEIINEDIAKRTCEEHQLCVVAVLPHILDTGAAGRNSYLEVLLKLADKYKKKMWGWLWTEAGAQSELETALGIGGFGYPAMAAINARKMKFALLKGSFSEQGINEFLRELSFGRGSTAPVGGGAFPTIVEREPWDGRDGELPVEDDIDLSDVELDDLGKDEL
C2C12 statin = suppressors of simvastatin-induced myotoxicity in C2C12 myotubes. ATP luminescence, 48 h; scaled: DMSO 0, geranylgeraniol control 100. rescue of ATP level, % at 7.49 µM. 330,000 tested, 0.78% active;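 active means mean ATP rescue above about 67%, or every replicate alone reaching that limit, limit read from the data, passing the limit was not always enough; inconclusive means no clear call, values can overlap the other calls; inactive means mean under the limit and some replicate under it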;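 further: myotubes were challenged with 10 µM simvastatin during compound exposure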
PDI turbidity = inhibitors of human protein disulfide isomerase. PDI insulin aggregation turbidity, A650, 90 min. inhibition, % at 10 µM. 350,000 tested, 0.052% active;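 active means mean inhibition across replicates of 30% or more, whatever share of single replicates reach that level; inconclusive means mean inhibition below 30% while every single replicate reaches 30%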
Cneo AK release = causes C. neoformans cell lysis; adenylate kinase release luminescence, 4 h; normalised: neutral wells 0, clomiphene wells 100; lysis activity, % at 15 µM; 360,000 tested, 0.2% active; AID 651654;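 active means mean lysis activity across replicates of at least 80%, whatever share of replicates individually reach that level; inactive means mean lysis activity below 80%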
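Schedule: static 4 h at 37 °C with compound, 1 h detection; system: C. neoformans cells; benchmarks: Clomiphene as positive control; buffer or medium: fresh YPD medium; measure: luminescence rise reflecting yeast cell lysis; measured by: luminescent adenylate kinase detection reagent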
F508del corr = CFTR F508del correction in bronchial cells; 350,000 tested, 0.36% active; activity (quench increase), % at 7.58 µM; CFBE cells, YFP halide quenching; stimulated with forskolin plus potentiator P3; % fluorescence drop versus neutral controls; AID 720511;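 active means mean added fluorescence quench of at least 8% versus neutral control, with both replicates also reaching 8%; inconclusive means only one of the mean or replicate conditions met; inactive means mean below 8% and not both replicates reaching 8%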;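 further: cells transiently co-express mutant CFTR-F508del with the halide-sensitive YFP; corrector assay measuring rescue of mutant channel to the surface after 24 h compound exposure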
DENV2 CPE rescue = protects cells from dengue virus 2 cytopathic effect; AID 651640; 350,000 tested, 1.7% active; DENV2-infected cells, cytopathic effect rescue, plate reader; CPE inhibition, % at 9.99 µM; in the data active means CPE inhibition above about 20%, passing the limit was not always enough; inconclusive means no clear call, values can overlap the other calls; tested in BHK-21 cells;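 further: 0% = median of neutral control wells and 100% = median of positive control wells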
Starred values were filed as active, the others as inactive; ? = inconclusive; nt = no result given; ! = a repeat was not active.

SMILES | ERp5 inh | C2C12 statin | PDI turbidity | Cneo AK release | F508del corr | DENV2 CPE rescue
Cc1cc(NS(=O)(=O)c2ccc(NC(=O)Cc3ccccc3)cc2)nc(C)n1 | 5 | 10 | -3 | -9 | -1 | -5
CN1CCN(Cc2nc3ccccc3c(=O)n2Cc2nc(-c3ccc4ccccc4c3)cs2)CC1 | 13 | nt | 44*! | nt | -5 | ?
C=CCNC(=O)[C@H]1[C@@H]2C(=O)O[C@@H](c3ccccc3)[C@@H](c3ccccc3)N2[C@@H](c2ccc(O)cc2)[C@]12C(=O)Nc1ccc(C#CCCO)cc12 | -14 | nt | nt | nt | 2 | -8
O=C(NCc1ccco1)C1(S(=O)(=O)c2ccccc2)CC=CC1 | -2 | 7 | -1 | -9 | -1 | 41*
COc1cc(NC(=O)c2ccc3c(SCC(=O)O)c4c(nc3c2)CCC4)cc(OC)c1OC | 6 | 3 | 9 | 0 | -3 | 0
Cc1ccc(C(=O)N/N=C\C=C\c2ccc(Br)cc2)cn1 | -2 | 1 | -8 | nt | 2 | 1
C[C@@H]1CN([C@H](C)CO)C(=O)c2cc(NC(=O)C3CCCCC3)ccc2O[C@@H](C)CCCCO[C@@H]1CN(C)S(=O)(=O)c1cccs1 | 0 | nt | nt | 1 | 0 | -5
COCC(=O)Nc1ccc2c(c1)OC[C@@H](C)N(C(=O)Cc1cccnc1)C[C@H](C)[C@@H](OC)CN(C)C2=O | 0 | -2 | nt | 92* | 1 | 49*
CO[C@H]1CN(C)C(=O)c2cc(NS(C)(=O)=O)ccc2OC[C@H](C)N(C(=O)C2CC2)C[C@H]1C | -2 | 9 | nt | -5 | 0 | 18
CCN(CC)C(=O)CSc1nnc([C@H](Cc2c[nH]c3ccccc23)NC(=O)OC(C)(C)C)o1 | nt | 7 | 56* | 1 | nt | nt
O=C1ON=C(c2ccccc2)/C1=C\c1ccco1 | 1 | -2 | -4 | -3 | -2 | ?
C[C@H]1CCCCO[C@H](CN(C)C(=O)NC2CCCCC2)[C@@H](C)CN([C@@H](C)CO)C(=O)c2cc(NC(=O)Nc3ccc(F)cc3)ccc2O1 | 3 | nt | nt | nt | -1 | 32*
COc1ccc(CN(C)C[C@H]2Oc3c(NC(=O)c4ccc(-c5nccs5)cc4)cccc3C(=O)N([C@@H](C)CO)C[C@@H]2C)cc1 | 5 | 11 | nt | -1 | 2 | 22*
CC(=O)N1[C@H](CO)[C@H](c2ccccc2)C12CN(Cc1nccs1)C2 | 1 | nt | nt | nt | -2 | 10
Cc1cccc(S(=O)(=O)N2CCCCN3[C@H](CO)[C@H](c4ccc(-c5cccnc5)cc4)[C@H]3C2)c1 | 1 | nt | nt | 0 | 2 | -5
C[C@@H]1CN([C@@H](C)CO)C(=O)Cc2cc(NC(=O)c3ccncc3)ccc2O[C@H]1CN(C)Cc1ccc(C(=O)Nc2ccccc2N)cc1 | -15 | -8 | nt | -1 | -3 | 72*
CCCC(=O)N1CC2(C1)CN(C(=O)C1CCCCC1)[C@H](CO)c1[nH]c3cc(OC)ccc3c12 | 36* | nt | nt | nt | -1 | 7
CCCCNC(=S)NNC(=O)c1ccc2c(c1)OCO2 | 1 | nt | 5 | nt | 2 | 142*
Cc1noc(C)c1S(=O)(=O)Nc1ccc2c(c1)C(=O)N([C@H](C)CO)C[C@H](C)[C@H](CN(C)Cc1ccc(-c3ccccc3)cc1)O2 | -3 | nt | nt | 2 | -1 | -6
COc1ccc(S(=O)(=O)Nc2ccc3c(c2)C(=O)N([C@@H](C)CO)C[C@@H](C)[C@H](CN(C)S(=O)(=O)c2ccc(F)cc2)O3)cc1 | 8 | nt | nt | 1 | 1 | -2
C[C@@H]1CCCCO[C@H](CN(C)Cc2ccc(C(F)(F)F)cc2)[C@H](C)CN([C@H](C)CO)C(=O)c2cc(NS(=O)(=O)c3cccs3)ccc2O1 | -9 | -60 | nt | 0 | 0 | -1
CCCNC(=O)[C@@H]1[C@@H](CO)[C@@H]2Cn3c(cccc3=O)[C@@H]2N1CC1CCCC1 | -9 | nt | nt | nt | 1 | 9
COc1cccc(/C=N/Nc2ncnc(Cl)c2N)c1O | 2 | nt | -3 | nt | 23* | 5
C#CCOCCOCCOCCNc1nc(N2CCN(C(=O)Cn3cc(CCO)nn3)CC2)nc(N2CCN(C(=O)[C@H]([C@@H](C)O)n3cc(CCCCN)nn3)CC2)n1 | 1 | -5 | -3 | -1 | 0 | 21*
C[C@H](CO)N1C[C@H](C)[C@H](CN(C)S(=O)(=O)c2ccc(Cl)cc2)OCc2ccccc2-c2c(n(C)c3ccccc23)C1=O | 2 | 2 | -4 | 0 | -3 | -13
SMILES | ERp5 inh | C2C12 statin | PDI turbidity | Cneo AK release | F508del corr | DENV2 CPE rescue
CCn1ncc(Br)c1C(=O)Nc1ccccc1OC | -3 | nt | 0 | nt | -3 | -3
O=S(=O)(NN=C1CCCCCCC1)c1ccccc1 | -8 | 3 | -6 | 1 | 1 | 8
O=C(COc1cccnc1[N+](=O)[O-])Nc1ccccc1Sc1ccccc1 | 1 | nt | -1 | 2 | -2 | 32*
CCC(=O)N(C)C[C@@H]1Oc2cc(C3=CCCC3)ccc2S(=O)(=O)N([C@H](C)CO)C[C@H]1C | 3 | 2 | nt | -1 | 1 | 2
CCOc1ccc(NC(=O)c2cccc3ccccc23)cc1 | 0 | -10 | 2 | 3 | 6 | -8
O=C1C(Cl)=C(NCCc2ccccc2)C(=O)N1CCc1ccccc1 | nt | 164* | 11 | 1 | nt | nt
CC1(C)OC2OC(C(=O)N/N=C/c3ccccc3F)C3OC(C)(C)OC3C2O1 (stereo not given) | -1 | 103* | -12 | 0 | 0 | 12
C[C@@H]1CN([C@@H](C)CO)C(=O)Cc2cc(NC(=O)Nc3ccc(C(F)(F)F)cc3)ccc2O[C@@H]1CN(C)S(=O)(=O)c1cn(C)cn1 | -4 | -117 | nt | -3 | -2 | 3
CCNC(=S)NNC(=O)c1cccn(Cc2ccc(Cl)cc2Cl)c1=O | 0 | 82* | -4 | 2 | nt | nt
